Measured values published in ChEMBL document CHEMBL4007447, “Synthesis, biological evaluation and molecular docking study of N-(2-methoxyphenyl)-6-((4-nitrophenyl)sulfonyl)benzamide derivatives as potent HIV-1 Vif antagonists” (Eur J Med Chem, 2017).
In brackets after ≈: the same amount, converted by molar mass. Activity calls are given as the source filed them. The calls are words filed in the database; no cut-off is given here.

Legend:
[1] = system: Human immunodeficiency virus 1; assay: Antiviral activity against HIV1 subtype B NL4-3 infected in human H9 cells assessed as reduction in p24 level after 7 days by ELISA; format: functional, cell-based; conditions: Human immunodeficiency virus 1, subtype B NL4-3, H9, 168 h
How it was run: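 H9 cells infected with NL4-3 at MOI 0.03 for 2 h, washed three times, then seeded at 4×10^4 cells/well with serially diluted compound. Incubated 7 days; supernatant p24 measured by in-house ELISA and EC50 calculated. Three separate experiments, mean ± standard deviation.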

[2] = Cytotoxicity against human H9 cells assessed as reduction in cell viability after 7 days by MTT assay; format: cell-based
How it was run: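 MTT viability assay. H9 at 4×10^4 cells/well or PHA-stimulated PBMCs at 5×10^5 cells/well were incubated with serially diluted compound at 37 °C, 5% CO2 for seven days before MTT read-out. CC50 was calculated; mean ± standard deviation of three separate experiments.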

[3] = Therapeutic index, ratio of CC50 for human H9 cells to EC50 for HIV1 subtype B NL4-3 infected in human H9 cells
How it was run: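 Ratio of CC50 to EC50, both measured in H9 cells: MTT cytotoxicity over seven days, and p24 ELISA after 7 days of NL4-3 infection at MOI 0.03.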

[4] = Aqueous solubility in water after 24 to 72 hrs by HPLC based shake flask method; format: physicochemical
How it was run: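 Equilibrium shake-flask solubility: excess compound placed in water, methanol, ethanol, acetonitrile, ethyl acetate or acetone and shaken 24-72 h at 25 °C. Filtered through 0.22 μm membrane, diluted, and quantified by HPLC on a C18 column with methanol/water 70/30 mobile phase and UV 251 nm. n=3, mean ± SD.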

[5] = system: Human immunodeficiency virus 1; assay: Inhibition of HIV1 Vif expressed in TREX-hVif-15 cells co-expressing EYFP-N1-tagged human A3G assessed as reduction in Vif-mediated A3G degradation at 5 to 20 ug/ml after 48 hrs by flow cytometry; format: cell-based
How it was run: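 TREX-hvif-15 cells, in which Vif is under Tet-On control, were plated at 2×10^5 cells/well and grown overnight. At about 80% confluence they were transfected with EYFP-N1-hA3G. After 6 h the cells were washed, and compounds at varied concentrations were added together with doxycycline to induce Vif. Cells were trypsin-harvested 48 h post-transfection, and EYFP-positive cells were measured by flow cytometry. The no-Vif condition was set to 100%.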

| Compound | EC50 [1] [µM] | CC50 at 168 h [2] [µM] | Ratio CC50/EC50 [3] | solubility thermodynamic [4] [µg/mL] | inhibition [5] |
| --- | --- | --- | --- | --- | --- |
| COc1ccccc1NC(=O)c1c(NS(=O)(=O)c2ccc(C)cc2)cccc1S(=O)(=O)c1ccc([N+](=O)[O-])cc1 | 172 |  |  |  |  |
| COc1ccccc1NC(=O)c1c(NCCO)cccc1S(=O)(=O)c1ccc([N+](=O)[O-])cc1 | 216 | 154 | 0.713 |  |  |
| COc1ccccc1NC(=O)c1cc([N+](=O)[O-])ccc1Sc1ccc([N+](=O)[O-])cc1 | 235 |  |  |  |  |
| COc1ccccc1NC(=O)c1c(N(C)C)cccc1S(=O)(=O)c1ccc([N+](=O)[O-])cc1 | 226 | 439 | 1.94 |  |  |
| COc1ccccc1NC(=O)c1cccnc1Sc1ccc([N+](=O)[O-])cc1 | 147 | 525 | 3.57 |  |  |
| COc1ccccc1NC(=O)c1cc(C(F)(F)F)ccc1Sc1ccc([N+](=O)[O-])cc1 | 223 |  |  |  |  |
| COc1ccccc1NC(=O)c1c(NS(=O)(=O)c2ccc(C)cc2)cccc1Sc1ccc([N+](=O)[O-])cc1 | 30.6 | 364 | 11.9 |  |  |
| COc1ccccc1NC(=O)c1c(NCCN)cccc1Sc1ccc([N+](=O)[O-])cc1 | 45.4 |  |  |  |  |
| COc1ccccc1NC(=O)c1sccc1Sc1ccc([N+](=O)[O-])cc1 | 62.2 | 472 | 7.59 |  |  |
| COc1ccccc1NC(=O)c1cc(N)ccc1Sc1ccc([N+](=O)[O-])cc1 | 6.63 |  |  |  |  |
| CNc1ccc(Sc2ccc([N+](=O)[O-])cc2)c(C(=O)Nc2ccccc2OC)c1 | 240 | 302 | 1.26 |  |  |
| COc1ccccc1NC(=O)c1c(N)cccc1[S+]([O-])c1ccc([N+](=O)[O-])cc1 (stereo not given) | 10.5 | 335 | 31.9 |  |  |
| COc1ccccc1NC(=O)c1c(NCCN)cccc1S(=O)(=O)c1ccc([N+](=O)[O-])cc1 | 214 | 211 | 0.986 |  |  |
| COc1ccccc1C(=O)Nc1nc(Cl)ncc1Sc1ccc([N+](=O)[O-])cc1 | 54.7 | 480 | 8.78 |  |  |
| CNc1cccc(S(=O)(=O)c2ccc([N+](=O)[O-])cc2)c1C(=O)Nc1ccccc1OC | 278 | 200 |  |  |  |
| COc1ccccc1NC(=O)c1c(N)cccc1Sc1ccc([N+](=O)[O-])cc1 | 1.87 | 387 | 207 |  |  |

| Compound | EC50 [1] [µM] | CC50 at 168 h [2] [µM] | Ratio CC50/EC50 [3] | solubility thermodynamic [4] [µg/mL] | inhibition [5] |
| --- | --- | --- | --- | --- | --- |
| COc1ccccc1NC(=O)c1cc(NC(C)=O)ccc1Sc1ccc([N+](=O)[O-])cc1 | 457 | 171 | 0.374 |  |  |
| COc1ccccc1NC(=O)c1c(NS(=O)(=O)c2ccccc2)cccc1S(=O)(=O)c1ccc([N+](=O)[O-])cc1 | 176 |  |  |  |  |
| COc1ccccc1NC(=O)c1c(NS(=O)(=O)c2ccccc2)cccc1Sc1ccc([N+](=O)[O-])cc1 | 187 |  |  |  |  |
| COc1ccccc1NC(=O)c1c(NC(=O)C(N)Cc2ccccc2)cccc1S(=O)(=O)c1ccc([N+](=O)[O-])cc1 (stereo not given) | 1.46 | 216 | 148 | 120 (≈ 209 µM) |  |
| COc1ccccc1NC(=O)c1c(Sc2ccc([N+](=O)[O-])cc2)cccc1N1CCOCC1 | 242 |  |  |  |  |
| COc1ccccc1NC(=O)c1c(Sc2ccc([N+](=O)[O-])cc2)cccc1[N+](=O)[O-] | 235 |  |  |  |  |
| COc1ccccc1NC(=O)c1c(NCCBr)cccc1Sc1ccc([N+](=O)[O-])cc1 | 221 |  |  |  |  |
| COc1ccccc1NC(=O)c1cscc1Sc1ccc([N+](=O)[O-])cc1 | 51.2 | 518 | 10.1 |  |  |
| COc1ccccc1NC(=O)c1c(Sc2ccc([N+](=O)[O-])cc2)cccc1N1CCNCC1 | 8.24 | 30.6 | 3.71 |  |  |
| COc1ccccc1NC(=O)c1c(N)cccc1Oc1ccc([N+](=O)[O-])cc1 | 94.6 | 202 | 2.14 |  |  |
| COc1ccccc1NC(=O)c1c(NCC(N)=O)cccc1Sc1ccc([N+](=O)[O-])cc1 | 41.8 | 35.5 | 0.849 |  |  |
| COc1ccccc1NC(=O)c1cc(Cl)ccc1Sc1ccc([N+](=O)[O-])cc1 | 18.3 | 483 | 26.4 |  |  |
| COc1ccccc1NC(=O)c1cc(N(C)C)ccc1Sc1ccc([N+](=O)[O-])cc1 | 233 | 182 | 0.781 |  |  |
| COc1ccccc1NC(=O)c1ccccc1Sc1ccc([N+](=O)[O-])cc1 | 263 |  |  |  | Active |
| COc1ccccc1NC(=O)c1c(NCCO)cccc1Sc1ccc([N+](=O)[O-])cc1 | 43.6 | 265 | 6.08 |  |  |
| COc1ccccc1NC(=O)c1cc(F)ccc1Sc1ccc([N+](=O)[O-])cc1 | 249 | 502 | 2.02 |  |  |
